Reference: ChEMBL document CHEMBL1158816, “Meroterpenes from the ascidian Aplidium aff. densum” (J Nat Prod, 2005)
Converted amounts (≈) assume the structure as drawn.

Key:
Escherichia coli = experiment: Antimicrobial activity against Escherichia coli by broth dilution method; format: functional
Outline: (§1)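 Broth dilution per NCCLS guidelines; compounds in DMSO (at most 5% of total volume) incubated with bacteria (Institut Pasteur strains) in PB medium, 37 °C, 24 h with stirring. Growth read as optical density at 630 nm. Triplicate, averaged. Where growth was absent, medium plated on rich solid medium to tell bacteriostatic from bactericidal.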

Micrococcus luteus = experiment: Antimicrobial activity against Micrococcus luteus by broth dilution method; format: functional; outline: as §1
CCRF-CEM = experiment: Cytotoxicity against human wild type CEM cells after 72 hrs; format: functional, cell-based
Outline: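 CCRF-CEM (CEM-WT) acute lymphoblastic leukemia cells grown in RPMI 1640 with L-glutamine, 10% FCS, penicillin/streptomycin, 5% CO2, 37 °C. Serial dilutions in medium (10^-4 to 1 mg/mL) added to 2 × 10^5 cells/mL without medium renewal. Cells counted with a particle counter over time. IC50 taken at 72 h; triplicate, averaged.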

**Q.** For `CC1=CC2C(CC1)C(C)(C)OC21CC(=O)C=CC1=O` (configuration not stated) [CONIDIONE], which MIC (Escherichia coli) is on record?
**A.** > 2000 µM

**Q.** And the MIC (Micrococcus luteus)?
**A.** > 2000 µM

**Q.** What does the source list for `CC(C)=CCCC1(C)C=Cc2cc(O)ccc2O1` (configuration not stated) [CORDIACHROMENE A]?
**A.** MIC (Escherichia coli): > 2000 µM; IC50 (CCRF-CEM): 30 µM; MIC (Micrococcus luteus): 510 µM (≈ 125 µg/mL)

**Q.** For `Cc1ccc2c(c1)-c1cc(O)ccc1OC2(C)C` [DIDEHYDROCONICOL], which MIC (Escherichia coli) is on record?
**A.** > 2000 µM

**Q.** And the MIC (Micrococcus luteus)?
**A.** 510 µM (≈ 123 µg/mL)

**Q.** With `CC1=C[C@@H]2c3cc(O)ccc3OC(C)(C)[C@@H]2CC1` [EPICONICOL] as the molecule, how does the MIC (Escherichia coli) read?
**A.** > 2000 µM

**Q.** What about the IC50 (CCRF-CEM) of the same molecule?
**A.** 60 µmol

**Q.** What about the MIC (Micrococcus luteus) of the same molecule?
**A.** 130 µM (≈ 31.8 µg/mL)

**Q.** Which MIC (Escherichia coli) does the source give for `COC(C)(C)[C@H]1CCC(C)=C[C@H]1c1cc(O)ccc1O` [METHOXYCONIDIOL] here?
**A.** > 2000 µM

**Q.** And the MIC (Micrococcus luteus)?
**A.** > 2000 µM
